In ChEMBL document CHEMBL1212775, “A novel class of meso-tetrakis-porphyrin derivatives exhibits potent activities against hepatitis C virus genotype 1b replicons in vitro” (Antimicrob Agents Chemother, 2010):

Tests used:
[1] = Cytotoxicity against human Huh-7 cells by luminescence based cell viability assay
[2] = Cytotoxicity against human HuH7 cells by luminescence based cell viability assay; set-up: species or system Huh-7
Outline: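 Exponentially growing Huh-7 cells seeded at 1 × 10^4 per well and incubated with compounds for 3 days. Viability read by CellTiter-Glo luminescence, used for dark compounds that interfere with methylene blue absorbance at 595 nm. CC50 derived.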

[3] = tested on: Human immunodeficiency virus 1; experiment: Antiviral activity against Human immunodeficiency virus 1 3B virus infected in human MT2 cells assessed as inhibition of virus-induced cytopathic effect by colorimetry; assay type: functional, organism-based
Outline: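 MT-2 cells, 1 × 10^3 per well in triplicate, infected with HIV-1 IIIB at 0.1 TCID50/cell and cultured with compounds. Viral CPE quantified by MTT colorimetry after 5 days to estimate EC50.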

[4] = tested on: CCRF-CEM; experiment: Mitochondrial DNA toxicity in human CEM cells; assay type: cell-based
Outline: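 CEM cell lysates slot-blotted and hybridized with an mtDNA-specific probe, then reprobed with an Alu probe as internal control. Bands quantified by autoradiography and densitometry.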

[5] = tested on: Hepatitis C virus; experiment: Antiviral activity against Hepatitis C virus genotype 1b Con1 infected in human Huh-luc/neo-ET replicon cells assessed as reduction of replicon luciferase signal after 72 hrs by luciferase reporter assay; assay type: functional, organism-based, Hepacivirus hominis
Outline: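 Replicon cells grown without G418, seeded at 5 × 10^3 per well, treated next day in duplicate with serial dilutions (DMSO control) at 37°C for 72 h. After a PBS wash, cells lysed in ice-cold passive lysis reagent and firefly luciferase RLU read as percent of compound-free control. EC50 by nonlinear regression of the dose-effect curve.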

[6] = tested on: Hepatitis B virus; experiment: Antiviral activity against Hepatitis B virus infected in human 2.2.15 cells assessed as reduction of […] after 72 hrs by southern DNA hybridization method; assay type: functional, organism-based; conditions: HepG2 2.2.15, 72 h
[7] = tested on: MT2; experiment: Cytotoxicity against human MT2 cells after 5 days by colorimetry; assay type: cell-based; conditions: MT2, 120 h
Outline: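 Uninfected MT-2 cells coincubated with compounds for 5 days. Cytotoxicity by colorimetric quantitation.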

[8] = biological target: Cytochrome c (Homo sapiens, UniProt P99999); experiment: Binding affinity to Cytochrome C
[9] = tested on: Hepatitis C virus; experiment: Antiviral activity against Hepatitis C virus genotype 1b Con1 infected in human Huh-luc/neo-ET replicon cells assessed as reduction of replicon luciferase signal after 72 hrs by luciferase reporter assay in presence of 10% fetal bovine serum; assay type: functional, organism-based, Hepacivirus hominis
Outline: (§1)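 Huh-luc/neo-ET cells without G418, incubated with serially diluted compounds in medium containing 5%, 10%, 20% or 40% (vol/vol) FBS. Firefly luciferase read after 72 h. EC50 from dose-effect curves. The 0% value is a theoretical EC50 extrapolated from the plot of EC50 versus serum level. Means ± SD of three independent experiments.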

[10] = tested on: Hepatitis C virus; experiment: Antiviral activity against Hepatitis C virus genotype 1b Con1 infected in human Huh-luc/neo-ET replicon cells assessed as reduction of replicon luciferase signal after 72 hrs by luciferase reporter assay in presence of 20% fetal bovine serum; assay type: functional, organism-based, Hepacivirus hominis
Outline: as §1

[11] = tested on: Hepatitis C virus; experiment: Antiviral activity against Hepatitis C virus genotype 1b Con1 infected in human Huh-luc/neo-ET replicon cells assessed as reduction of replicon luciferase signal after 72 hrs by luciferase reporter assay in presence of 0% fetal bovine serum; assay type: functional, organism-based, Hepacivirus hominis
Outline: as §1

[12] = tested on: Hepatitis C virus; experiment: Antiviral activity against Hepatitis C virus genotype 1b Con1 infected in human Huh-luc/neo-ET replicon cells assessed as reduction of replicon luciferase signal after 72 hrs by luciferase reporter assay in presence of 5% fetal bovine serum; assay type: functional, organism-based, Hepacivirus hominis
Outline: as §1

[13] = tested on: Hepatitis C virus; experiment: Antiviral activity against Hepatitis C virus genotype 1b Con1 infected in human Huh-luc/neo-ET replicon cells assessed as reduction of replicon luciferase signal after 72 hrs by luciferase reporter assay in presence of 40% fetal bovine serum; assay type: functional, organism-based, Hepacivirus hominis
Outline: as §1

[14] = tested on: Hepatitis C virus; experiment: Antiviral activity against Hepatitis C virus genotype 2a JFH1 infected in human YSGR-JFH replicon cells assessed as inhibition of virus RNA level after 72 hrs by quantitative RT-PCR; assay type: functional, organism-based, Hepacivirus hominis; conditions: subtype 2a JFH1, 72 h
Outline: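 YSGR-JFH genotype 2a subgenomic replicon cells (maintained with 400 μg/ml G418), 1 × 10^5 per well, incubated with DMSO, serially varied compound, or IFN-α-2a for 72 h. HCV RNA by qRT-PCR normalized to β-actin, as percent of mock-treated control. Mean ± SD of three independent experiments.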

Chain of Cytochrome c (P99999 whole entry): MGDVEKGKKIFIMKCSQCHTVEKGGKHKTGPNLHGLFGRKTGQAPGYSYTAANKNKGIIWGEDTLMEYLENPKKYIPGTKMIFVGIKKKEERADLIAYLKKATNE

Row | Structure (SMILES) | EC50 [3] | EC50 [5] | EC50 [6] | Kd [8] | EC50 [9] | EC50 [10] | EC50 [11] | EC50 [12] | EC50 [13] | EC50 [14] | CC50 [1] | CC50 [2] | IC50 [4] | CC50 [7]
1 | O=C(O)c1cc(C(=O)O)cc(-c2c3nc(c(-c4cc(C(=O)O)cc(C(=O)O)c4)c4ccc([nH]4)c(-c4cc(C(=O)O)cc(C(=O)O)c4)c4nc(c(-c5cc(C(=O)O)cc(C(=O)O)c5)c5ccc2[nH]5)C=C4)C=C3)c1 | > 100 µM | 13.6 µM |  |  |  |  |  |  |  |  | > 50 µM | > 50 µM | 25 µM | > 50 µM
2 | COC(=O)[C@H](CC(=O)O)NC(=O)c1cc(C(=O)N[C@@H](CC(=O)O)C(=O)OC)cc(-c2ccc(-c3c4nc(c(-c5ccc(-c6cc(C(=O)N[C@@H](CC(=O)O)C(=O)OC)cc(C(=O)N[C@@H](CC(=O)O)C(=O)OC)c6)cc5)c5ccc([nH]5)c(-c5ccc(-c6cc(C(=O)N[C@@H](CC(=O)O)C(=O)OC)cc(C(=O)N[C@@H](CC(=O)O)C(=O)OC)c6)cc5)c5nc(c(-c6ccc(-c7cc(C(=O)N[C@@H](CC(=O)O)C(=O)OC)cc(C(=O)N[C@@H](CC(=O)O)C(=O)OC)c7)cc6)c6ccc3[nH]6)C=C5)C=C4)cc2)c1 | 4.1 µM | 2.5 µM | > 10 µM | 1.7 µM |  |  |  |  |  |  |  | 12.5 µM | 10 µM | > 25 µM
3 | O=C(O)CNC(=O)c1ccc(-c2ccc(-c3c4nc(c(-c5ccc(-c6ccc(C(=O)NCC(=O)O)cc6)cc5)c5ccc([nH]5)c(-c5ccc(-c6ccc(C(=O)NCC(=O)O)cc6)cc5)c5nc(c(-c6ccc(-c7ccc(C(=O)NCC(=O)O)cc7)cc6)c6ccc3[nH]6)C=C5)C=C4)cc2)cc1 | 1.5 µM | 0.148 µM | > 20 µM |  |  |  |  |  |  |  | > 50 µM | > 50 µM | > 50 µM | 13 µM
4 | O=C(O)c1cccc(-c2ccc(-c3c4nc(c(-c5ccc(-c6cccc(C(=O)O)c6)cc5)c5ccc([nH]5)c(-c5ccc(-c6cccc(C(=O)O)c6)cc5)c5nc(c(-c6ccc(-c7cccc(C(=O)O)c7)cc6)c6ccc3[nH]6)C=C5)C=C4)cc2)c1 | > 25 µM | 0.764 µM | > 20 µM |  |  |  |  |  |  |  | 42.3 µM | 13 µM | 22 µM | > 25 µM

Second part, led by results:

Row | EC50 [3] | EC50 [5] | EC50 [6] | Kd [8] | EC50 [9] | EC50 [10] | EC50 [11] | EC50 [12] | EC50 [13] | EC50 [14] | Structure (SMILES) | CC50 [1] | CC50 [2] | IC50 [4] | CC50 [7]
5 | > 25 µM | 1.8 µM | > 10 µM |  |  |  |  |  |  |  | O=C(O)CNC(=O)c1ccc(-c2c3nc(c(-c4ccc(C(=O)NCC(=O)O)cc4)c4ccc([nH]4)c(-c4ccc(C(=O)NCC(=O)O)cc4)c4nc(c(-c5ccc(C(=O)NCC(=O)O)cc5)c5ccc2[nH]5)C=C4)C=C3)cc1 | 27 µM | > 50 µM | 15 µM | 3.2 µM
6 | > 25 µM | 0.877 µM | > 10 µM | 17 µM | 0.877 µM | 1.21 µM | 0.38 µM | 0.633 µM | 1.48 µM |  | O=C(O)c1ccc(-c2ccc(-c3c4nc(c(-c5ccc(-c6ccc(C(=O)O)cc6)cc5)c5ccc([nH]5)c(-c5ccc(-c6ccc(C(=O)O)cc6)cc5)c5ccc([nH]5)c(-c5ccc(-c6ccc(C(=O)O)cc6)cc5)c5nc3C=C5)C=C4)cc2)cc1 | 18.6 µM | 32.2 µM | 6 µM | 25 µM
7 | > 25 µM | 0.243 µM | > 10 µM | 0.95 µM | 0.243 µM | 0.513 µM | 0.0482 µM | 0.124 µM | 0.948 µM | 1.9 µM | O=C(O)c1ccc(-c2c3nc(c(-c4ccc(C(=O)O)cc4)c4ccc([nH]4)c(-c4ccc(C(=O)O)cc4)c4ccc([nH]4)c(-c4ccc(C(=O)O)cc4)c4nc2C=C4)C=C3)cc1 | > 50 µM | > 50 µM | > 50 µM | > 25 µM
8 | 1.05 µM | > 12.5 µM | > 10 µM |  |  |  |  |  |  |  | O=C(O)CNC(=O)c1cc(C(=O)NCC(=O)O)cc(-c2ccc(-c3c4nc(c(-c5ccc(-c6cc(C(=O)NCC(=O)O)cc(C(=O)NCC(=O)O)c6)cc5)c5ccc([nH]5)c(-c5ccc(-c6cc(C(=O)NCC(=O)O)cc(C(=O)NCC(=O)O)c6)cc5)c5nc(c(-c6ccc(-c7cc(C(=O)NCC(=O)O)cc(C(=O)NCC(=O)O)c7)cc6)c6ccc3[nH]6)C=C5)C=C4)cc2)c1 | > 50 µM | 12.5 µM | 12.5 µM | 15 µM
